ChEMBL document CHEMBL4513216, “Probing the Open Global Health Chemical Diversity Library for Multistage-Active Starting Points for Next-Generation Antimalarials” (ACS Infect Dis, 2020)

Test: Toxicity liver stage against HepG2, at 10uM
Format: cell-based
Set-up: test concentration 10 uM, cell line HepG2-A16-CD81EGFP
Settings: human, HepG2-A16-CD81EGFP cells; read-out: INHIBITION
How it was run: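 Uninfected HepG2-A16-CD81EGFP cells, 3 × 10^3 per well, 1536-well, plated on prespotted compound at 10 μM final, parasite-free screening media added to match infected plates; puromycin 10 μM positive, DMSO 0.5% negative; run in parallel with 48 h PbLuc assay at 37 °C, 5% CO2; viability by CellTiter-Glo luminescence, normalized to controls.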

Point of comparison: CCOCCN1C[C@H](c2cccc(OC)c2)[C@@H](N)C1, cytotoxicity at 10 µM -0.786%. Against it:
- N#Cc1c(Cl)nsc1NCCN1CCOCC1 — higher, 9.64%
- Cc1nnc(NCc2cccc(OCc3ccccn3)c2)c(C#N)c1C — higher, 5.93%
- Cc1ccc(-c2cn3c(n2)CO[C@@H](CNCc2cccnc2)C3)cc1 — lower, -105%
- Cn1cncc1-c1nnc([C@H]2CCN(Cc3cccnc3)C2)o1 — lower, -4.39%
- O=C(NCc1cccs1)NCC(O)(c1cccs1)C1CC1 (stereo not drawn) — higher, 1.66%
- O=C(Cn1cccn1)N1CCC(Oc2ccc(C(F)(F)F)cn2)CC1 — higher, 8.77%
- CNCc1cnc(Nc2ccccc2)nc1 — higher, 1.38%
- O=C([C@H]1CCCO1)N1CCc2ncnc(C3CC3)c2CC1 — higher, 4.79%
- NC(=O)c1ccc(NC(=O)Cn2cc(I)cn2)cc1 — higher, 8.49%
- COc1cccc(C2SCC(=O)Nc3n[nH]cc32)c1OC(C)C (stereo not drawn) — higher, 5.09%
- Cc1cc(O)c(OCC(=O)Nc2nc3c(s2)CCCC3)cn1 — higher, 12.8%
- O=C(Cn1ccc2ccc(Cl)cc21)/N=c1\[nH]nc(C2CCCO2)s1 (stereo not drawn) — higher, 10.8%
- Cc1oc(-c2nc(C#N)c(NC(C)(C)C)o2)cc1S(=O)(=O)N1CCCC1 — higher, -0.699%
- COc1ccc(CNC(=O)c2nn(C)c3c2CS(=O)(=O)CC3)cc1 — higher, 8.52%
- CCn1ccc(C(=O)Nc2ccc3c(c2)C(C)(C)C(=O)N3C)n1 — higher, 12.2%
- Cc1ccc2nc(C)cc(NCCNS(=O)(=O)c3cccnc3)c2c1 — higher, 13.5%
- Cc1cc(N2CCC(Cc3cccnc3)CC2)ncn1 — higher, 1.96%
- Fc1cccc(OC2CCN(Cc3ncc[nH]3)CC2)c1 — lower, -31.2%
- COCCNC(=O)C1(Cc2ccccc2-c2ccncc2)CCOCC1 — lower, -26.3%
- CC(=O)N1CCCC(c2ccc(C(N)=O)cn2)C1 (stereo not drawn) — higher, 5.07%
- O=C(NC1CCCc2nc(N3CCCCC3)ncc21)C1CCCC1 (stereo not drawn) — lower, -2.05%
- O=C(c1cccs1)N1CCCC(c2cc(C(F)F)n3ncnc3n2)C1 (stereo not drawn) — lower, -23.4%
- O=C(C1CCCCC1)N1CCC(n2nc(-c3ccco3)ccc2=O)CC1 — lower, -16.6%
- Cc1cncc(C2CCCN(C(=O)c3cnco3)C2)n1 (stereo not drawn) — lower, -6.94%
- COCC(=O)N1CCCC1c1nccnc1Nc1nc(C)cs1 (stereo not drawn) — lower, -3.36%
- Cc1cncc(C2CCCN(CC3CCC3)C2)n1 (stereo not drawn) — lower, -7.41%
- Cc1cc(OCC(N)=O)ccc1NC(=O)C(C)Cc1ccccc1F (stereo not drawn) — higher, -0.0944%
- COc1cccc(Cn2[nH]c(C)c3c(NC(=O)C(C)OC)nnc2-3)c1 (stereo not drawn) — lower, -2.03%
- Cc1cnc(NS(=O)(=O)c2cccc(C#N)c2)s1 — higher, 15%
- CC(=O)C(Cc1ccccc1)NC(=O)CSc1nncn1C (stereo not drawn) — higher, 3.16%
- COc1cccc(CC(C)NC(=O)c2ccc(CNC(C)=O)cc2)c1 (stereo not drawn) — higher, 7.21%
- COc1cccc(CC(C)NC(=O)NCc2ccn(C)c2)c1 (stereo not drawn) — higher, 0.166%
- CCCN(C(=O)CN1CCN(CCO)CC1)C1=CCCCC1 — higher, 6.45%
- COc1c(C2CCCN2c2ncnc3sccc23)c(C)nn1C (stereo not drawn) — higher, 21.5%
- COc1c(C2CCCN2Cc2nnc(C3CC3)o2)c(C)nn1C (stereo not drawn) — lower, -9.29%
- Cc1cccc(S(=O)(=O)NC2CCN(CC(F)(F)F)C2)c1 (stereo not drawn) — higher, 0.741%
- O=C(NCC1CCOC1)c1cc(-c2cccc(Cl)c2)[nH]n1 (stereo not drawn) — lower, -1.74%
- Cc1ccn(C)c(=O)c1NC(=O)N(C)Cc1cccc(OC(C)C)c1 — higher, 2.29%
- Cc1nc(-c2ccc(S(=O)(=O)N3CCSC3)cc2)co1 — higher, 17.2%
- CCNC(=O)CS(=O)(=O)NC1CCC(C)CC1 (stereo not drawn) — lower, -4.57%
- COCc1nc2cc3c(cc2c(=O)o1)OCCCO3 — higher, 1.19%
- COCCNC(=O)CCNC(=O)c1ccc(N2CCC(C)=N2)cc1 — higher, 2.07%
- CNS(=O)(=O)CC(=O)N1CCCc2cc(C(C)C)ccc21 — higher, 11.8%
- CN(C1CCN(C(=O)NCCc2ccc(F)cc2F)CC1)S(C)(=O)=O — higher, 12.3%
- CCNC(=O)NCCc1csc(N2CCCC2)n1 — lower, -4.63%
- Cc1csc(CNC(=O)NCC(O)c2ccc(F)c(F)c2)n1 (stereo not drawn) — higher, 2.51%
- CCC(C)C(=O)NCc1cccc(OCCN(C)C2CCOCC2)c1 (stereo not drawn) — higher, -0.114%
- CSCCNC(=O)c1cc(Br)cn1C(C)C — lower, -1.16%
- CCN(C)C(=O)CCC(=O)c1cccs1 — higher, 3.9%
- CCn1cnnc1C1CCN(C(=O)c2cccc(N(C)C)c2)CC1 — higher, 1.54%
- Cc1n[nH]c(C)c1C1CCCN1C(=O)Cc1cccc(F)c1 (stereo not drawn) — higher, 4.8%
- Cn1cc(S(=O)(=O)N2CCCC2Cn2ccnc2)cc1C(N)=O (stereo not drawn) — higher, 2.8%
- Cn1cc(CNC2CCOCC2)c(-c2cc3ccccc3o2)n1 — lower, -45.1%
- Cc1ccc(C(=O)N(C)C)cc1NC(=O)COCC1CC1 — higher, 2.95%
- Cn1c2ncccc2c(=O)n1CC(=O)NCCc1c(F)cccc1F — lower, -5.33%
- Cc1cccc(NC(=O)N2CCN(Cc3nnc(C(C)C)o3)CC2)c1 — lower, -1.02%
- CCCN1CCC(Nc2nc(C)ns2)CC1 — lower, -8.92%
- CS(=O)(=O)c1nccn1Cc1ccncc1 — higher, 14.5%
- Cc1ccc(CNc2ccccc2SCCC(N)=O)s1 — higher, 10.6%
- CC(C)n1cnnc1C1CCCN(S(=O)(=O)CCCF)C1 (stereo not drawn) — higher, 7.39%
- CC(C)OCc1noc(C2CCOC2)n1 (stereo not drawn) — higher, 1.19%
- CO[C@H]1CN(C(=O)OC(C)(C)C)CC1NCc1ccn(C)c1 (stereo partly drawn) — lower, -45.9%
- Cc1oc(-c2ccsc2)nc1CNC(C)Cn1cccn1 (stereo not drawn) — lower, -9.81%
- COCC(=O)N1CCN(C(C)c2ncc(-c3ccccc3)o2)CC1 (stereo not drawn) — higher, 5.66%
- CC(=O)Nc1cccc(Cn2nc(C)nc2C)c1 — lower, -3.19%
- CC(NC(=O)Cn1cccnc1=O)c1ccc(OC(F)(F)F)cc1 (stereo not drawn) — higher, 1.66%
- Cc1ccc(C(=O)NCCNC(=O)N(C)C(C)c2ccccn2)cc1 (stereo not drawn) — higher, 7.97%
- CC(C)(C)OC(=O)CNC(=O)CCc1nnc(-c2ccsc2)o1 — lower, -10.2%
- COc1cccc(CN(C)C(=O)CCC(=O)c2ccc(Cl)cc2)c1OC — lower, -1.1%
- O=c1[nH][nH]cc1-c1ccnc(NCCCN2CCOCC2)n1 — higher, 3.27%
- CC[C@H](C)Nc1nccc(-c2cnc3sc(C)cn3c2=O)n1 — lower, -6.02%
- Cc1nc(C(=O)N2CCN(S(C)(=O)=O)[C@@H]3CS(=O)(=O)C[C@@H]32)cs1 — lower, -9.19%
- CC(C)(O)CCc1cccc(C(=O)N2CCC[C@H]2C(N)=O)c1 — higher, 10.4%
- O=C(NCCc1noc(C2CCCO2)n1)c1cn2ccsc2n1 (stereo not drawn) — lower, -4.4%
- Cc1nc[nH]c1-c1nccn1CCN1CCCOC1=O — lower, -2.32%
- CCCN1CCN(Cc2cccc(OC(C)C)c2)[C@H]2CS(=O)(=O)C[C@H]21 — higher, 4.77%
- O=C1NC(C(=O)NCc2cccnc2Oc2ccc(F)c(F)c2)CO1 (stereo not drawn) — higher, -0.115%
- Cc1n[nH]c(C)c1-c1c(C#N)c(N)nc2c1CCc1[nH]ccc1-2 — higher, 2.83%
- Cc1cc(C(=O)NCC2CCS(=O)(=O)C2)ccc1NC(=O)c1ccco1 (stereo not drawn) — higher, 19%
- CN1[C@@H](c2ccccc2)[C@@H](C(=O)NCc2ccncc2)C[C@@]1(C)C(=O)O — lower, -40.6%
- OCc1csc(N2CCCC(COc3cccc(F)c3)C2)n1 (stereo not drawn) — higher, -0.176%
- Cc1cccc(CN2CCCC3(CCN(C4CCSCC4)C3)C2=O)c1 (stereo not drawn) — higher, 2.55%
- CN(Cc1ccccc1)C1(C(=O)NC(C)(C)CO)Cc2ccccc2C1 — higher, 0.603%
- O=C(c1cc[nH]n1)N1CCc2ncnc(NCc3ccccn3)c2CC1 — lower, -10.5%
- CC(=O)Nc1ncc(S(=O)(=O)N2CCCC(C)C2)s1 (stereo not drawn) — higher, 2.28%
- CCN(CC)C1COc2ccc(Br)cc2C1=O (stereo not drawn) — lower, -7.16%
- CCn1cc(CNCc2ccc(C(=O)OC)cc2)c(C)n1 — lower, -3.78%
- Cc1cnn(C2CCCN(C(=O)c3ccc4c(c3)CCC4)C2)c1 (stereo not drawn) — lower, -4.81%
- Cc1nc(C)n(CC2CCCN2Cc2cccc3c2OCCO3)n1 (stereo not drawn) — lower, -3.33%
- c1cnc(-c2nc(CN3CCCN(Cc4cccs4)CC3)cs2)nc1 — lower, -7.66%
- CCOc1cc(C)nc(N2CCN(C(=O)c3cc[nH]n3)CC2)n1 — lower, -8.21%
- CC1CN(C(=O)c2cccc(OCc3cscn3)c2)CCO1 (stereo not drawn) — lower, -9.86%
- OC(COCc1ccccc1)CN1CC(n2cccn2)C1 (stereo not drawn) — higher, 1.95%
- Cc1cc(C)c(CNC(=O)Cc2ccc3c(c2)CCCC3)c(=O)[nH]1 — lower, -7.39%
- Cn1ncc2c(=O)[nH]c(CN3CCc4ccccc4C3)nc21 — lower, -2.72%
- CNS(=O)(=O)CCCN1CCCC1c1noc(C)n1 (stereo not drawn) — lower, -4.38%
- COC(=O)CC(NC(=O)c1ccccc1OC)c1cccs1 (stereo not drawn) — higher, 0.35%
- Cc1nc(C2CCCN(C(=O)c3cccc4c3OCO4)C2)sc1C (stereo not drawn) — lower, -8.72%
- CCN(Cc1ccccc1Cl)Cn1nc(C)c2c(C)onc2c1=O — lower, -2.34%
- COc1ccc(CNC2CCCN(Cc3noc(C)n3)C2)cc1F (stereo not drawn) — lower, -12.5%
- Cc1nc(C)n(CC2CCCN2Cc2nc(C3CC3)no2)n1 (stereo not drawn) — lower, -12.5%
- CN(C)c1cc2c(nn1)CCN(C(=O)C1Cc3ccccc3S1)C2 (stereo not drawn) — lower, -9.52%
- CCS(=O)(=O)N(C)C(=O)c1cc(C)n(-c2cccc(OC)c2)c1C — lower, -2.35%
- Cc1cc(CN2CCN(CC(O)C(C)(C)C)CC2)no1 (stereo not drawn) — lower, -14.8%
- Cc1nc(CN2CCCC(NCCOCC(F)(F)F)C2)no1 (stereo not drawn) — lower, -11.1%
- CN(Cc1ccco1)Cc1cncc2c1CCN(S(C)(=O)=O)C2 — higher, 2.11%
- c1cnc(NCc2nnn3c2CN(Cc2ccsc2)CCC3)nc1 — higher, 10.8%
- Cn1ccnc1CN1CCN2C[C@H](Oc3ccccc3)C[C@H]2C1 — higher, 7.14%
- Cc1ccc(C(=O)N2CCC3(CC2)CC(N2CCCC2)C3)cc1 — higher, -0.77%
- Fc1ccc(CN2CCc3ncnc(C4CC4)c3CC2)cc1 — lower, -147%
- OCC1N(Cc2ccc(F)cc2)C2CCC1(O)CC2 (stereo not drawn) — higher, 8.05%
- Cc1nc[nH]c1CN1C[C@H]2CC[C@@H](C1)N(C(=O)CCc1cnn(C)c1)C2 — lower, -14.1%
